Experiments:
[1] = biological target: T1, Urease subunit alpha/Urease subunit beta (Helicobacter pylori (strain ATCC 700392 / 26695) (Campylobacterpylori), UniProt P69996); test: Inhibition of cell free Helicobacter pylori ATCC 43504 urease assessed as reduction in ammonia production by indophenol based Berthelot color reaction method
Method in brief: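 H. pylori ATCC 43504 grown 24 h at 37 °C, microaerobic (5% O2, 10% CO2, 85% N2), in Brucella broth with 10% heat-inactivated horse serum. Cells (2.0 × 10⁸ CFU/mL) pelleted at 5000 g, 4 °C, washed twice in PBS pH 7.4, stored at −80 °C, then sonicated 60 s in water with protease inhibitors. Extract preincubated with compound 1.5 h at room temperature; ammonia measured by indophenol method.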

[2] = biological target: T1, Urease subunit alpha/Urease subunit beta; test: Inhibition of urease in intact Helicobacter pylori ATCC 43504 assessed as reduction in ammonia production by indophenol based Berthelot color reaction method
Method in brief: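 H. pylori grown 24 h at 37 °C in Brucella broth with 10% heat-inactivated horse serum under microaerobic gas (5% O₂, 10% CO₂, 85% N₂). Cells harvested, washed twice in PBS pH 7.4, and resuspended to 4.0 × 10⁷ CFU/mL. Suspension pre-incubated with compound for 1.5 h at room temperature. Ammonia production measured by the indophenol (Berthelot) method.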

T1 sequence (P69996 whole entry): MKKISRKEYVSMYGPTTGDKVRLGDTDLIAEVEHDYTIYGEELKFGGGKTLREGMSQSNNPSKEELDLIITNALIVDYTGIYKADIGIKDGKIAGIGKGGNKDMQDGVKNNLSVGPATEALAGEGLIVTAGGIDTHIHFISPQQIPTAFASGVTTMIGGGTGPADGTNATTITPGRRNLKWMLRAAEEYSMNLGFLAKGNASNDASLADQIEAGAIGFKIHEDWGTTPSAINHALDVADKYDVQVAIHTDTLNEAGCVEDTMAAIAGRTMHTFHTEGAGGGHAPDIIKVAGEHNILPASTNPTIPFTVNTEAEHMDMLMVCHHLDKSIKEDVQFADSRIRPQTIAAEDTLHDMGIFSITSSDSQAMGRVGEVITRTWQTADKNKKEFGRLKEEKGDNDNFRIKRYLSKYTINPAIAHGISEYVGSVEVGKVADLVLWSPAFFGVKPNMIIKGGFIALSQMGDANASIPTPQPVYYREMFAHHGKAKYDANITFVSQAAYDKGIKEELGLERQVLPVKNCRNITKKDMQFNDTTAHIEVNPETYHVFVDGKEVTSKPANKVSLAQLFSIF
T1 sequence (P14916 whole entry, further chain): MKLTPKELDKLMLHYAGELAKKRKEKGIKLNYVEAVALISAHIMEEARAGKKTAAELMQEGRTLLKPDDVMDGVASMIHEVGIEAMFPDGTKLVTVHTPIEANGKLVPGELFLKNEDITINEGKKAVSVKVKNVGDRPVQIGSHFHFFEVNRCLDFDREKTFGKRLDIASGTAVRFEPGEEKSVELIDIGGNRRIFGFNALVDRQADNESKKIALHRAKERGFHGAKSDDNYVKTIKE

Compound	IC50 [1] [µM]	IC50 [2] [µM]
CCCCCCc1ccc(O)c(O)c1	12.3	77.8
Oc1ccc(CCc2ccc(O)c(O)c2)cc1	1.5	4.2
Oc1ccc(CCc2ccc(F)cc2)cc1O	6.2	32.4
CCCCCCCCCCc1ccc(O)c(O)c1O	124	–
Oc1ccc(CCc2ccc(F)cc2)c(O)c1O	43	–
CCOc1ccc(CCc2ccc(O)c(O)c2O)cc1OCC	69	–
CCc1ccc(O)c(O)c1	4.9	17.3
COc1ccc(CCc2ccc(O)c(O)c2)cc1OC	22.7	–
Oc1ccc(CCc2cccc(Cl)c2)c(O)c1O	50	–
CCc1ccc(O)c(O)c1O	34	–
CCCCCCCCc1ccc(O)c(O)c1O	103	–
CCCCc1ccc(O)c(O)c1	7.9	38.1
COc1ccc(CCc2ccc(O)c(O)c2O)cc1OC	71	–
Oc1ccc(CCc2cccc(Br)c2)cc1O	16.9	88.9
Oc1ccc(CCc2cccc(Cl)c2)cc1O	15.7	94.7
CCCCCCCCc1ccc(O)c(O)c1	58	–
COc1ccc(CCc2ccccc2O)cc1OC	227	–
CCCCCCCCCCCCc1ccc(O)c(O)c1O	168	–
COc1ccc(CCc2ccc(Cl)cc2)cc1OC	254	–
CCCCCCCCCCCCCCc1ccc(O)c(O)c1O	250	–
CCCCCCc1ccc(O)c(O)c1O	91	–
Oc1ccc(CCc2ccc(Br)cc2)c(O)c1O	48	–
COc1ccc(CCc2cccc(Cl)c2)cc1OC	235	–
CCCCc1ccc(O)c(O)c1O	79	–
COc1ccc(CCc2ccc(O)cc2)cc1OC	204	–
Oc1ccc(CCc2ccc(Cl)cc2)c(O)c1O	47	–
Oc1ccc(CCc2ccc(O)c(O)c2O)cc1	32	–
Oc1ccc(CCc2ccc(Cl)cc2)cc1O	8.3	50.1
Oc1ccc(CCc2cccc(Br)c2)c(O)c1O	52	–
CC(=O)NO [ACETOHYDROXAMIC ACID]	17.2	101
